# A selection: hits, their analogues and other compounds. The true share with any hit is near 3.5%.
# RGS4 inh: human RGS4 inhibition | B-score at 10 µM | 310,000 compounds, 0.45% hits | P49798 | HEK293 M3R/RGS4 inducible, Fluo-4 calcium flux; active compounds read high; triggered by carbachol at its EC20;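 active = B-score, a plate-corrected calcium signal, over three deviations above library mean, with baseline fluorescence within five deviations of library mean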;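 note: RGS4 expression induced by doxycycline in cells with stable M3 receptor; B-score is computed from the integrated fluorescence ratio over baseline after carbachol; higher B-score means a larger calcium signal and so more RGS4 inhibition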
# Target sequence (P49798 whole entry, looked up): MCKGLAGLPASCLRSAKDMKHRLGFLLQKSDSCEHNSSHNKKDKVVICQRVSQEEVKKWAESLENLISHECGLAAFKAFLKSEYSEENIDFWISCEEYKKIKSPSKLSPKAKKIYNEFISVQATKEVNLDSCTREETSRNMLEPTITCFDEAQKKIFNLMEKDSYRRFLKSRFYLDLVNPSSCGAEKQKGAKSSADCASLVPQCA
# MrgX1 antag: antagonists of human MrgX1 receptor; B-score at 10 µM; MRGX1-HEK293 calcium flux, Fluo-4, BAM8-22 antagonism; active compounds read low; Q96LB2; AID 588676; 310,000 compounds, 1.3% hits;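 active = calcium-response B-score plate-corrected more than 3 library SD below zero, starting fluorescence within 5 deviations, no agonist response on first addition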;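 note: peak minus trough fluorescence over baseline after final BAM8-22 challenge near maximal dose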
# Target sequence (Q96LB2 whole entry, looked up): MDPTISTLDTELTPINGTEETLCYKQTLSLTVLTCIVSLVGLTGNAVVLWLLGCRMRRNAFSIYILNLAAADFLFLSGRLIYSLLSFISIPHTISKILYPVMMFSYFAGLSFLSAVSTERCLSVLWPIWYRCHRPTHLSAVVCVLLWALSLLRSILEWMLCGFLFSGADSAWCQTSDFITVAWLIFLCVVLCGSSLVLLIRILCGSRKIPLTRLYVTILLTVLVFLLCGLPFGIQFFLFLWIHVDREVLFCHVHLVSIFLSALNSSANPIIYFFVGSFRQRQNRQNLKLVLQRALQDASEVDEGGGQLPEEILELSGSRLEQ
# MrgX1 allo act: human MrgX1 positive allosteric modulation, primary screen; Q96LB2; MrgX1-HEK293, Fluo-4 calcium flux, FDSS; active compounds read high; B-score at 10 µM; 310,000 compounds, 0.63% hits;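 active = plate-corrected calcium response at least 3 library SD above typical, normal starting fluorescence, not activating the receptor alone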;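 note: compound read alongside a low EC10 to EC30 dose of BAM8-22 agonist; peak minus trough fluorescence over baseline measured at the second addition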
# RGS4 act: RGS4 potentiation or activation; B-score at 10 µM; 310,000 compounds, 0.92% hits; AID 463111; HEK293 M3R/inducible RGS4, carbachol calcium flux Fluo4; active compounds read low;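 active = B-score of the integrated calcium signal more than 4 SD below the library mean, with starting fluorescence not abnormally high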;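 note: negative B-score means reduced calcium response which marks RGS4 activation or potentiation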
#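 Material: M3R-expressing HEK293 line, RGS4 induced by doxycycline | Schedule: Overnight RGS4 induction, 30 min dye load 37 °C, 20 min compound RT | Measured by: Fluo4 fluorescence kinetic imaging of calcium | Read-out: Integrated calcium ratio converted to B score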
# MrgX1 ag: human MrgX1 receptor agonism, primary screen | Q96LB2 | MrgX1-HEK293 cells, Fluo-4 calcium fluorescence, agonist mode; active compounds read high | B-score at 10 µM | 310,000 compounds, 0.44% hits | AID 588627;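 active = calcium response B-score plate-corrected fluorescence ratio at least 3 library SD, with starting fluorescence B-score inside 5 SD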
#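 Material: MrgX1-expressing HEK293 cells; input: 15,000 cells per well; doses: test compound given as first of three sequential additions; schedule: overnight plating before 1 h dye loading; technique: Fluo-4 NW calcium-flux fluorescence, kinetic read; evaluation: baseline-normalised fluorescence change ratio, B-scored; control set: plate-wise positive and negative controls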
# RGS4 inh valid: validation of RGS4 inhibitors. shares compounds with RGS4 inh. HEK293 M3R/RGS4, carbachol calcium Fluo-4 fluorescence; carbachol added at its EC20; 0 = buffer wells, 100 = carbachol control. calcium response, % at 10 µM. 1,700 compounds, 65% hits;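 active = duplicate-averaged calcium response above the buffer-only control mean plus 5 SD of those controls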;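 note: integrated fluorescence ratio F max minus min over baseline F0; higher response in RGS4-induced cells means RGS4 inhibition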
# M3R Ca ctr: non-induced cell nonspecific activity of RGS4 inhibitors; shares compounds with RGS4 inh; activity (percent), % at 10 µM; HEK293 M3R non-induced, carbachol calcium Fluo-4; submaximal (EC20) carbachol stimulus; buffer wells 0%, carbachol control wells 100%; 1,900 compounds, 20% hits; call rule not given here;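 note: RGS4 induction absent so cells express M3R without RGS4; higher means more calcium signal and flags a non-specific hit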
# RGS4 inh ctr2: signal in non-induced cells without carbachol, RGS4 inhibitor counter-screen. 1,900 compounds, 22% hits. shares compounds with RGS4 inh. calcium response (agonist-mode artifact), % at 10 µM. HEK293 M3R/RGS4 non-induced, Fluo-4 calcium, no carbachol; normalised: buffer wells 0%, carbachol wells 100%;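 active = duplicate-averaged calcium rise in uninduced cells above buffer wells' mean plus 5 SD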
# * marks the source's active call; other numbers are inactive results; i = inactive; · = no result given.
SMILES,RGS4 inh,MrgX1 antag,MrgX1 allo act,RGS4 act,MrgX1 ag,RGS4 inh valid,M3R Ca ctr,RGS4 inh ctr2
CC(=O)c1c[nH]c(C(=O)NCc2ccccc2Cl)c1,5.2*,i,i,i,i,i,i,i
COc1cccc(/C=C/c2[nH]c(=O)[nH]c(=O)c2[N+](=O)[O-])c1O,5.3*,i,i,i,i,17%*,i,i
CC1CCN(c2c(NCC3CCC(C(=O)NCCc4ccccc4)CC3)c(=O)c2=O)CC1 (stereo unspecified),i,i,i,i,i,·,i,i
COC(=O)c1cn(C(=O)/C=C/c2ccc(OC)c(OC)c2)c2ccccc12,4.7*,i,i,i,i,i,i,i
Cc1ccc(S(=O)(=O)N2CCOCC2)cc1C(=O)NC(=S)N1CC(C)OC(C)C1 (stereo unspecified),i,i,i,i,i,·,·,·
O=C(/C=C/c1cccc(F)c1)Nc1ccc(S(=O)(=O)Nc2ncccn2)cc1,5.1*,i,i,i,i,7.0%*,i,i
Nc1nc(F)nc2c1ncn2[C@@H]1O[C@H](CO)[C@@H](O)[C@H]1O,11*,i,i,i,i,52%*,30%*,i
O=C1NC(c2ccccc2)=C(c2nc3ccccc3s2)C(c2ccc(F)cc2)N1 (stereo unspecified),i,i,i,i,i,·,i,i
CCOc1ccccc1NC(=O)CN(c1ccc(OC)cc1OC)S(=O)(=O)c1ccccc1[N+](=O)[O-],i,i,i,i,i,·,·,·
CCOC(=O)c1cc(N)cc([N+](=O)[O-])c1,i,i,i,i,i,·,·,·
Cc1csc(NC(=O)C2=NN(c3ccccc3)C(=O)CC2)n1,i,i,i,i,i,·,·,·
O=C1/C(=C/c2ccccc2O)SC(=S)N1Cc1cccnc1,i,i,i,i,i,·,·,·
O=C(O)c1ccc2nc(-c3ccccc3)c(-c3ccccc3)nc2c1,i,i,i,i,i,·,·,·
Cc1cc[n+](CC[n+]2ccc(C)cc2)cc1,i,i,i,i,i,·,·,·
Cc1cc(=O)[nH]c(NCc2ccc(Cl)cc2)n1,i,i,i,i,i,·,·,·
COc1cccc(C2C(C(=O)c3cc4cccc(OC)c4o3)=C(O)C(=O)N2c2cc(C)on2)c1OC (stereo unspecified),i,i,i,i,i,·,·,·
COc1c(/C=C2\SC(=Nc3ccccc3Cl)NC2=O)cccc1[N+](=O)[O-],8.5*,i,i,i,i,34%*,70%*,i
Cc1nc(CC(=O)Nc2nccs2)cs1,i,i,i,i,i,·,·,·
Cc1ccc2c(c1)nnn2C1CCN(CC(=O)NNC(=O)c2ccco2)CC1,i,i,i,i,i,·,·,·
CCOC(=O)c1c(-c2ccc(C)o2)csc1NC(=S)NC(=O)N(C)C,21*,i,i,i,i,i,i,i
Cc1ccc(Nc2nc(N)c3ccccc3n2)cc1C,i,i,i,i,i,i,i,i
Cc1nc2c3ccccc3n(Cc3ccccc3F)c2s1,i,i,i,i,i,·,·,·
Cc1cc(C)n2nc(Sc3ncccc3[N+](=O)[O-])nc2n1,9.5*,i,i,i,i,28%*,34%*,i
CC1Cc2ccccc2N1Cc1nc2scc(-c3cccs3)c2c(=O)[nH]1 (stereo unspecified),9.3*,i,i,i,i,i,i,i
Cc1ccc(C)c(/C=C2\CCn3c2nc2cc(C(=O)O)ccc2c3=O)c1,i,i,i,i,i,i,i,i
SMILES,RGS4 inh,MrgX1 antag,MrgX1 allo act,RGS4 act,MrgX1 ag,RGS4 inh valid,M3R Ca ctr,RGS4 inh ctr2
Cc1ccc(-c2nn(-c3ccccc3)c3[nH]c(=O)c(CNCc4ccccc4)cc23)cc1,7*,i,i,i,i,19%*,i,18%*
Cc1cc2cc(C(c3nnnn3Cc3ccccc3)N3CCc4ccccc43)c(=O)[nH]c2cc1C (stereo unspecified),i,i,i,i,i,·,i,7.0%*
CCOC(=O)N1CCc2c(sc3c2c(=O)n(Cc2ccccc2)c(=O)n3Cc2ccccc2F)C1,7.3*,i,i,i,i,56%*,34%*,i
CC(=O)/C(=N/Nc1ccccc1)N1CCOCC1,i,i,i,i,i,i,i,i
Cc1ccc(C(=O)C(C)OC(=O)c2nc(Cl)ccc2Cl)cc1 (stereo unspecified),i,i,i,i,i,·,·,·
Cc1cc(S(=O)(=O)Nc2ccc3cn[nH]c3c2)c(C)cc1Cl,15*,i,i,i,i,30%*,i,i
O=C(CSc1nnc2ccccn12)N1CCOCC1,i,i,i,i,i,·,·,·
O=C1NC(=Nc2ccccc2Cl)S/C1=C\c1cccc([N+](=O)[O-])c1O,i,i,i,i,i,i,i,i
CCOC(=O)c1cccc(S(=O)(=O)N2CCCC2)c1,i,i,i,i,i,·,·,·
COc1cc(C=C2C(=O)OC(c3ccccc3)OC2=O)cc(Br)c1O (stereo unspecified),i,i,i,i,i,·,·,·
COc1ccccc1/C=C(/NC(=O)c1ccc(Cl)cc1Cl)C(=O)O,i,i,i,i,i,·,·,·
Cc1cccc2sc(NNC(=O)c3ccc(S(=O)(=O)N4CCc5ccccc5C4)cc3)nc12,i,i,i,i,i,·,i,i
FC(F)(F)c1cc(CCN2CCNC[C@H]2Cc2cccc3ccccc23)cc(C(F)(F)F)c1,5.1*,i,i,i,i,7.0%*,i,i

# Bioassay records deposited in PubChem BioAssay by Johns Hopkins Ion Channel Center.
